Screening results (PubChem)
This is a sample that favours compounds with a hit; in the whole collection about 3.8% have one here.
CSC inhib: blocks cancer stem cells; 1.1% of 300,000 active; cancer stem cell-like cells viability, luminescence; inhibition, % at 7.5 µM; in the data active means inhibition above about 75%; tested in HMLE shEcad cells
Beta cell apopt: blocks beta cell apoptosis; INS-1E cytokine-induced death, ATP luminescence, 48 h; percent of positive-control rescue, neutral wells zero; protection from apoptosis, % (test concentration not listed); 0.8% of 300,000 active;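 active means Every replicate reaches about 75%, or at least half do and their mean reaches it too, limit read from the data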;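 further: higher means more ATP so stronger rescue from cytokine killing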
ANO1 block: inhibitors of mouse TMEM16A calcium-activated chloride channel; Q8BHY3; HEK293 TMEM16A/YFP iodide influx fluorescence, ionomycin; normalized B-score (activity score, 25-100; higher = stronger inhibition) at 10 µM; 1.2% of 310,000 active; AID 588511;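 active means ratio plate-corrected score three or more library SD toward inhibition, starting fluorescence score within five deviations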;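 further: score derived from kinetic fluorescence span divided by baseline fluorescence per well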
MC4R antagonist: antagonists of human melanocortin 4 receptor (MC4R). MC4R-expressing cells, MTII-stimulated cAMP, LANCE TR-FRET. inhibition, % at 6.5 µM. P32245. AID 540295. 0.48% of 360,000 active;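 active means inhibition above its plate's cutoff, the mean of tested wells on that plate plus 3 SD, cut at about 29% in these data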
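material = U2OS cells stably expressing human melanocortin 4 receptor (MC4R) | also added = Melanotan II challenge | dosing = single nominal compound dose of 6.5 µM | detection = TR-FRET with Eu-cAMP and labeled anti-cAMP, 671 nm | replication = singlicate | timing = compound 30 min, challenge 1 h, detection 1 h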
ANO1 activ: mouse TMEM16A channel activation, primary screen | Q8BHY3 | 0.3% of 340,000 active | B-score at 10 µM | HEK293 TMEM16A/YFP-H148Q/I152L, iodide quench fluorescence; active compounds read low;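 active means fluorescence-ratio B-score plate-corrected deviation score at least 3 library SD below zero, with starting fluorescence score within 5 deviations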;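 further: channel opened by trigger with iodide after compound preincubation; score built on the fluorescence ratio of max minus min over baseline; more negative score means more quench and so TMEM16A activation or potentiation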
MC4R barr agon: agonists of human melanocortin 4 receptor (MC4R) beta-arrestin; P32245; U2OS MC4R beta-arrestin complementation, luminescence; percent of melanotan II response, DMSO zero; activation, % at 8.9 µM; 0.98% of 360,000 active; AID 540308;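 active means activation above a per-plate cutoff, the mean activation of sample wells on that plate plus 3 SD, cut at about 8% in these data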
Each line names hits and unclear results; the compound was inactive in the other large screens.

CCCn1c(-c2ccccc2)cc(SC)c(C#N)c1=O	none
CCCn1nc(NS(=O)(=O)c2cccc3nonc23)c2cc3cccc(C)c3nc21	ANO1 block 100
CC/C(=N\NC(=O)c1ccc2c(c1)OCO2)C12CC3CC(CC(C3)C1)C2	ANO1 activ -6.11
CN(CCCn1ccc(NC(=O)OCc2ccccc2)nc1=O)Cc1ccco1	none (no result: CSC inhib, Beta cell apopt, ANO1 block, ANO1 activ)
CCc1cccc2c(C(=O)CN3C(=O)NC(C)(c4cccc5ccccc45)C3=O)c[nH]c12 (stereo unspecified)	CSC inhib 104
CCCOC(=O)c1ccc(Oc2cn[nH]c2-c2ccc(O)cc2O)cc1	MC4R barr agon 9.5
COCCN(C(=O)COC(=O)C1CCCCC1)c1c(N)n(Cc2ccccc2)c(=O)[nH]c1=O	none (no result: CSC inhib, Beta cell apopt, ANO1 block, ANO1 activ)
N#Cc1nc(Cc2cccc3ccccc23)oc1N1CCOCC1	none
CC(/C=N/NC(=O)c1cc(-c2ccc(C)o2)[nH]n1)=C\c1ccccc1	MC4R barr agon 9.2
CCCCn1c(SCC(=O)c2c(N)n(C3CC3)c(=O)[nH]c2=O)nc2cc(S(N)(=O)=O)ccc21	none (no result: CSC inhib, Beta cell apopt, ANO1 block)
O=C(NNC1=C(C(=O)C(F)(F)F)CCC1)c1cccc(O)c1	none
C/C(=N\NC(=O)c1ccc(Br)cc1)C1C(=O)c2ccccc2C1=O	CSC inhib inconclusive, ANO1 block 100
Oc1ccc(Nc2nc(-c3ccc4ccccc4c3)cs2)cc1	CSC inhib 134, Beta cell apopt 84
COc1ccc2[nH]c3c(NCCC4=CCCCC4)ncnc3c2c1	none (no result: CSC inhib, Beta cell apopt, ANO1 block)
COc1ccc(C(=O)c2ccc3oc(-c4ccc(OC)cc4)c(C#CCCO)c3c2)cc1	none
C[C@H](CO)N1C[C@H](C)[C@@H](CN(C)S(=O)(=O)c2ccccc2)Oc2ccc(NS(=O)(=O)c3ccccc3)cc2C1=O	none (no result: CSC inhib, Beta cell apopt, ANO1 block, ANO1 activ)
COc1ccc(-c2csc(C(O)c3ccc(F)c(OC)c3)n2)cc1 (stereo unspecified)	none (no result: CSC inhib, Beta cell apopt, ANO1 block, ANO1 activ)
O=C1C2CC=CCC2C(=O)N1c1ccc(NCCc2ccc(Cl)cc2)c([N+](=O)[O-])c1 (stereo unspecified)	none
OCc1ccccc1-c1cnc2cccnn12	none (no result: CSC inhib, Beta cell apopt, ANO1 block, ANO1 activ)
CCc1cc(C(=O)N(C)CC(=O)Nc2c(Cl)cccc2Cl)sc1C	none (no result: CSC inhib, ANO1 block)
COc1cc(/C=C(/C#N)c2nc3ccccc3[nH]2)ccc1OCC(=O)Nc1ccccc1C(C)C	CSC inhib 100
CCOC(=O)C1=C(c2ccccc2)NC(=O)NC1c1ccc(OC)cc1 (stereo unspecified)	none
O=C(C1=C(O)C(=O)N(Cc2ccco2)C1c1cccnc1)c1cc2ccccc2o1 (stereo unspecified)	none
O=C1/C(=N\S(=O)(=O)c2cccs2)C([n+]2ccc(CCCc3ccccc3)cc2)=C([O-])c2ccccc21	CSC inhib 93, Beta cell apopt 104
Cc1nc2ccccc2c(=O)n1/N=C/c1ccc(O)cc1O	none
CCc1cccc(NS(=O)(=O)c2ccc(-n3cccn3)cc2)c1	MC4R barr agon 8.3
C=C(C)COc1ccc(-c2nc(N)ncc2-c2ccc(Cl)cc2)c(O)c1	CSC inhib 104
CCCn1c(SCC(=O)N(C)CC(=O)Nc2ccc(C)cc2)n[nH]c1=O	none (no result: CSC inhib, ANO1 block)
COc1cccc(/C=N/Nc2nc3ccccc3[nH]2)c1OC	none (no result: Beta cell apopt)
O=C1N/C(=C/c2ccc(N3CCOCC3)o2)C(=O)N1c1ccccc1	CSC inhib 80
Cc1cc(C(=O)Nc2ccc3c(c2)OCO3)no1	none
C/C(=N\NC(=S)Nc1c(C)cccc1C)c1cc2ccccc2o1	none
COc1cc(/C=C2\C(=N)N3N=C(S(C)(=O)=O)SC3=NC2=O)ccc1OCCOc1ccccc1C	ANO1 block 100
O=[N+]([O-])c1ccc(O)c(/C=N/Nc2ncnc3c2cnn3-c2ccccc2)c1	CSC inhib 104.1
O=C(c1ccccc1)c1ccc(C(=O)N2CCOCC2)cc1	none
COc1cccc(/C=N/Nc2nc3ccccc3[nH]2)c1O	Beta cell apopt 94
OC(c1ccccc1)c1ncc(-c2cccc(OCc3ccccc3)c2)[nH]1 (stereo unspecified)	none (no result: CSC inhib, Beta cell apopt, ANO1 block, ANO1 activ)
O=C(Nc1ccn(Cc2ccccc2F)n1)c1ccc(COc2ccccc2Cl)cc1	CSC inhib 139
CCCN(CC(=O)Nc1ccccc1OC)C(=O)c1ccc(S(=O)(=O)Nc2ccccc2OC)cc1	none (no result: CSC inhib, Beta cell apopt, ANO1 block)
C=CCn1c(C)cc(-c2csc(NC)n2)c1C	none (no result: CSC inhib, Beta cell apopt, ANO1 block)
Cc1cc(C)c2c(c1)-c1c(ssc1=S)C(C)(C)N2C(=O)CN1C(=O)c2ccccc2C1=O	ANO1 activ -13
CCOC(=O)c1c(C)[nH]c(C(=O)N/N=C\c2ccccc2O)c1C	CSC inhib 79, Beta cell apopt 77
Cc1cc(C(=O)CCl)c(C)n1CCc1ccc(Cl)cc1	CSC inhib 116
C[C@@H]1CN([C@@H](C)CO)C(=O)Cc2cc(NC(=O)Nc3ccc(C(F)(F)F)cc3)ccc2O[C@@H]1CN(C)S(=O)(=O)c1ccc(Cl)cc1	CSC inhib 132 (no result: ANO1 block)
COc1ccc(OC)c(/C=C/c2ccc3cccc(O)c3n2)c1	none
COCCN(C(=O)CSc1nc2ccccc2o1)c1c(N)n(Cc2ccccc2)c(=O)[nH]c1=O	none (no result: ANO1 block)
CCCOc1ccc2ccccc2c1/C=C1\SC(=O)NC1=O	ANO1 block 100
CCCNC(=O)c1ccc2c(=O)c(O)c(-c3ccc(C)cc3)[nH]c2c1	Beta cell apopt 82
CC(C)=CCc1c2c(c(O)c3c(=O)c4c(oc13)-c1cc(O)c(O)cc1OC4C=C(C)C)C=CC(C)(C)O2 (stereo unspecified)	none (no result: MC4R antagonist, ANO1 activ, MC4R barr agon)
Cc1ccc(NS(=O)(=O)c2ccc(-n3cccn3)cc2)cc1C	MC4R barr agon 9.4
COc1ccc(CN(C)CC(=O)N2CCc3ccccc3C2)cc1	none
COc1cccc(CN(C)C(=O)c2ccc(NS(=O)(=O)c3ccc(F)cc3)cc2)c1OC	none (no result: Beta cell apopt)
O=C(c1ccc(NC2=NC3CS(=O)(=O)CC3S2)cc1)N1CCN(c2ccc([N+](=O)[O-])cc2)CC1 (stereo unspecified)	none
O=C(Nc1nc(-c2ccccn2)cs1)c1ccc(S(=O)(=O)N2CCCCC2)cc1	CSC inhib 99, Beta cell apopt 83 (no result: MC4R antagonist, ANO1 activ, MC4R barr agon)
CSc1ccccc1NC(=O)CSCc1ccc(C)cc1	ANO1 activ -20
O=C1c2ccccc2C(=O)N1C1C(=O)N2CCSC12C(=O)OCc1ccccc1 (stereo unspecified)	none (no result: CSC inhib, Beta cell apopt, ANO1 block)
CN(CC(=O)NCc1ccc(F)cc1)CC(=O)Nc1ccc(Cl)c(C(F)(F)F)c1	ANO1 block 100, MC4R barr agon 9.0
O=C(Nc1ccc(Cl)cc1)C1C2CCC3C(CCC21)C3(Cl)Cl (stereo unspecified)	none (no result: CSC inhib, Beta cell apopt, ANO1 block)
CCOC(=O)C1(C(=O)OCC)C(C)CC(=O)N1c1ccccc1OC (stereo unspecified)	none (no result: CSC inhib, Beta cell apopt, ANO1 block, ANO1 activ)
